Experimental data published in ChEMBL document CHEMBL3217692, “Synthesis and cytotoxicity evaluation of novel pyrido[3,4-d]pyrimidine derivatives as potential anticancer agents” (2012).

Experiments:
Type in all cases: functional
[1] = tested on: 786-0; test: Cytotoxicity against human 786-0 cells assessed as cell growth at 10 uM after 48 hrs by sulforhodamine B assay relative to control; details: 786-0, 48 h, read-out: Activity
Summary of the method: (§1)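 Adherent cells were grown in RPMI 1640 with 5% FBS and 2 mM L-glutamine, seeded at 5000–40 000 cells/well by doubling time, and held 24 h at 37 °C, 5% CO2 before drug. Time-zero plates were TCA-fixed. Compound in DMSO, single dose 10 μM, 48 h. Cells were fixed with cold TCA (final 10%, 60 min, 4 °C) and stained with 0.4% SRB. Bound dye was dissolved in 10 mM Tris base and read at 515 nm. Percent growth was derived from time-zero, control and treated absorbances.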

[2] = Cytotoxicity against human EKVX cells assessed as cell growth at 10 uM after 48 hrs by sulforhodamine B assay relative to control; details: read-out: Activity; summary of the method: as §1
[3] = tested on: IGROV-1; test: Cytotoxicity against human IGROV1 cells assessed as cell growth at 10 uM after 48 hrs by sulforhodamine B assay relative to control; details: IGROV-1, 48 h, read-out: Activity; summary of the method: as §1
[4] = tested on: RXF 393; test: Cytotoxicity against human RXF393 cells assessed as cell growth at 10 uM after 48 hrs by sulforhodamine B assay relative to control; details: RXF 393, 48 h, read-out: Activity; summary of the method: as §1
[5] = Cytotoxicity against human Hs 578T cells assessed as cell growth at 10 uM after 48 hrs by sulforhodamine B assay relative to control; details: read-out: Activity; summary of the method: as §1
[6] = tested on: MDA-MB-435; test: Cytotoxicity against human MDA-MB-435 cells assessed as cell growth at 10 uM after 48 hrs by sulforhodamine B assay relative to control; details: MDA-MB-435, 48 h, read-out: Activity; summary of the method: as §1
[7] = Cytotoxicity against human HCT15 cells assessed as cell growth at 10 uM after 48 hrs by sulforhodamine B assay relative to control; details: HCT-15, 48 h, read-out: Activity; summary of the method: as §1
[8] = Cytotoxicity against human UACC62 cells assessed as cell growth at 10 uM after 48 hrs by sulforhodamine B assay relative to control; details: UACC-62, 48 h, read-out: Activity
Summary of the method: (§2)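 NCI-60 single-dose screen. Cells were grown in RPMI 1640 with 5% FBS and 2 mM L-glutamine, seeded at 5000–40 000 cells/well according to doubling time, and pre-incubated 24 h at 37 °C, 5% CO2. Time-zero plates were TCA-fixed at dosing. Compound in DMSO was given at 10 μM for 48 h. Cells were then fixed in cold TCA, stained with 0.4% SRB, solubilised in 10 mM Tris base and read at 515 nm. Growth % was calculated from time-zero, control and treated absorbances.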

[9] = tested on: NCI-H460; test: Cytotoxicity against human NCI-H460 cells assessed as cell growth at 10 uM after 48 hrs by sulforhodamine B assay relative to control; details: NCI-H460, 48 h, read-out: Activity; summary of the method: as §1
[10] = tested on: CAKI-1; test: Cytotoxicity against human CAKI-1 cells assessed as cell growth at 10 uM after 48 hrs by sulforhodamine B assay relative to control; details: CAKI-1, 48 h, read-out: Activity; summary of the method: as §1
[11] = tested on: U-251; test: Cytotoxicity against human U251 cells assessed as cell growth at 10 uM after 48 hrs by sulforhodamine B assay relative to control; details: U-251, 48 h, read-out: Activity; summary of the method: as §2
[12] = tested on: SF-268; test: Cytotoxicity against human SF268 cells assessed as cell growth at 10 uM after 48 hrs by sulforhodamine B assay relative to control; details: SF-268, 48 h, read-out: Activity; summary of the method: as §1
[13] = Cytotoxicity against human OVCAR4 cells assessed as cell growth at 10 uM after 48 hrs by sulforhodamine B assay relative to control; details: OVCAR-4, 48 h, read-out: Activity; summary of the method: as §1
[14] = tested on: MOLT-4; test: Cytotoxicity against human MOLT4 cells assessed as cell growth at 10 uM after 48 hrs by sulforhodamine B assay relative to control; details: MOLT-4, 48 h, read-out: Activity
Summary of the method: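 Suspension lines were cultured in RPMI 1640 with 5% FBS and 2 mM L-glutamine, plated at 5000–40 000 cells/well and preincubated 24 h (37 °C, 5% CO2). Compound in DMSO was given at a single 10 μM dose for 48 h. Settled cells were fixed with 80% TCA (final 16%), then stained with SRB and read at 515 nm. Growth percentage was taken relative to time-zero and untreated control absorbances.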

[15] = tested on: COLO 205; test: Cytotoxicity against human COLO205 cells assessed as cell growth at 10 uM after 48 hrs by sulforhodamine B assay relative to control; details: COLO 205, 48 h, read-out: Activity; summary of the method: as §1
[16] = tested on: NCI-H322M; test: Cytotoxicity against human NCI-H322M cells assessed as cell growth at 10 uM after 48 hrs by sulforhodamine B assay relative to control; details: read-out: Activity; summary of the method: as §1
[17] = tested on: HL-60(TB); test: Cytotoxicity against human HL-60(TB) cells assessed as cell growth at 10 uM after 48 hrs by sulforhodamine B assay relative to control; details: HL-60, 48 h, read-out: Activity
Summary of the method: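 Suspension line grown in RPMI 1640 with 5% FBS and 2 mM L-glutamine, plated at 5000–40 000 cells/well and preincubated 24 h at 37 °C, 5% CO2. Time-zero plates fixed at dosing. Single 10 μM dose in DMSO for 48 h. Settled cells fixed with TCA (final 16%), then stained with 0.4% SRB, solubilised in 10 mM Tris and read at 515 nm. Growth percentage calculated against time-zero and untreated control.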

[18] = tested on: SK-MEL-28; test: Cytotoxicity against human SK-MEL-28 cells assessed as cell growth at 10 uM after 48 hrs by sulforhodamine B assay relative to control; details: SK-MEL-28, 48 h, read-out: Activity; summary of the method: as §1
[19] = tested on: SN12C; test: Cytotoxicity against human SN12C cells assessed as cell growth at 10 uM after 48 hrs by sulforhodamine B assay relative to control; details: read-out: Activity; summary of the method: as §1
[20] = tested on: A498; test: Cytotoxicity against human A498 cells assessed as cell growth at 10 uM after 48 hrs by sulforhodamine B assay relative to control; details: A498, 48 h, read-out: Activity; summary of the method: as §1
[21] = Cytotoxicity against human OVCAR5 cells assessed as cell growth at 10 uM after 48 hrs by sulforhodamine B assay relative to control; details: OVCAR-5, 48 h, read-out: Activity; summary of the method: as §1
[22] = tested on: MDA-MB-468; test: Cytotoxicity against human MDA-MB-468 cells assessed as cell growth at 10 uM after 48 hrs by sulforhodamine B assay relative to control; details: MDA-MB-468, 48 h, read-out: Activity; summary of the method: as §1
[23] = Cytotoxicity against human OVCAR3 cells assessed as cell growth at 10 uM after 48 hrs by sulforhodamine B assay relative to control; details: OVCAR-3, 48 h, read-out: Activity; summary of the method: as §1
[24] = tested on: M14; test: Cytotoxicity against human M14 cells assessed as cell growth at 10 uM after 48 hrs by sulforhodamine B assay relative to control; details: M14, 48 h, read-out: Activity; summary of the method: as §1
[25] = tested on: TK-10; test: Cytotoxicity against human TK10 cells assessed as cell growth at 10 uM after 48 hrs by sulforhodamine B assay relative to control; details: TK-10, 48 h, read-out: Activity; summary of the method: as §2
[26] = tested on: DU-145; test: Cytotoxicity against human DU145 cells assessed as cell growth at 10 uM after 48 hrs by sulforhodamine B assay relative to control; details: DU-145, 48 h, read-out: Activity; summary of the method: as §1

## COc1nccc2c(-c3cccc(F)c3)nc(N)nc12
[1]
  growth at 10 µM: 100%
[2]
  growth at 10 µM: 104%
[3]
  growth at 10 µM: 117%
[4]
  growth at 10 µM: 101%
[5]
  growth at 10 µM: 103%
[6]
  growth at 10 µM: 118%
[7]
  growth at 10 µM: 95%
[8]
  growth at 10 µM: 101%
[9]
  growth at 10 µM: 112%
[10]
  growth at 10 µM: 104%
[11]
  growth at 10 µM: 94.9%
[12]
  growth at 10 µM: 108%
[13]
  growth at 10 µM: 97.6%
[14]
  growth at 10 µM: 77.8%
[15]
  growth at 10 µM: 109%
[16]
  growth at 10 µM: 112%
[17]
  growth at 10 µM: 92.5%
[18]
  growth at 10 µM: 97%
[19]
  growth at 10 µM: 115%
[20]
  growth at 10 µM: 88.5%
[21]
  growth at 10 µM: 96%
[22]
  growth at 10 µM: 28.6%
[23]
  growth at 10 µM: 107%
[24]
  growth at 10 µM: 118%
[25]
  growth at 10 µM: 101%
[26]
  growth at 10 µM: 110%
